Measured values from ChEMBL document CHEMBL1287642, “Synthesis, antiviral activity and cytotoxicity evaluation of Schiff bases of some 2-phenyl quinazoline-4(3)H-ones” (Eur J Med Chem, 2010).
In brackets after ≈: the same amount, converted by molar mass.

What was measured:
[1] = Cytotoxicity against human HEL cells assessed as minimum concentration required to cause microscopically detectable alteration after 2 days; assay type: cell-based; settings: read-out: Activity
[2] = tested on: Human alphaherpesvirus 2; experiment: Antiviral activity against Herpes simplex virus-2 G infected in human HEL cells assessed as protection against virus-induced cytopathogenicity after 2 days; assay type: functional, organism-based; settings: Human alphaherpesvirus 2, strain G, 48 h
[3] = tested on: Vesicular stomatitis virus; experiment: Antiviral activity against Vesicular stomatitis virus infected in human HEL cells assessed as protection against virus-induced cytopathogenicity after 2 days; assay type: functional, organism-based; settings: 48 h
[4] = tested on: Human alphaherpesvirus 1; experiment: Antiviral activity against acyclovir-resistant TK deficient Herpes simplex virus-1 KOS infected in human HEL cells assessed as protection against virus-induced cytopathogenicity after 2 days; assay type: functional, organism-based; settings: Human alphaherpesvirus 1, KOS, 48 h
[5] = Cytotoxicity against african green monkey Vero cells assessed as minimum concentration required to cause microscopically detectable alteration after 2 days; assay type: cell-based; settings: chlorocebus sabaeus, read-out: Activity
[6] = tested on: Human respirovirus 3; experiment: Antiviral activity against Para influenza-3 virus infected in african green monkey Vero cells assessed as protection against virus-induced cytopathogenicity after 2 days; assay type: functional, organism-based; settings: Human respirovirus 3, Vero, 48 h
[7] = tested on: Mammalian orthoreovirus 1; experiment: Antiviral activity against Reovirus-1 infected in african green monkey Vero cells assessed as protection against virus-induced cytopathogenicity after 2 days; assay type: functional, organism-based; settings: Mammalian orthoreovirus 1, Vero, 48 h
[8] = tested on: Coxsackievirus B4; experiment: Antiviral activity against Coxsackie virus B4 infected in african green monkey Vero cells assessed as protection against virus-induced cytopathogenicity after 2 days; assay type: functional, organism-based; settings: Enterovirus B, 48 h
[9] = tested on: Felid alphaherpesvirus 1; experiment: Antiviral activity against Feline herpes virus infected in cat CRFK cells assessed as protection against virus-induced cytopathogenicity after 2 days by MTS assay; assay type: functional, organism-based; settings: Felid alphaherpesvirus 1, CRFK, 48 h
[10] = Cytotoxicity against human HeLa cells assessed as minimum concentration required to cause microscopically detectable alteration after 2 days; assay type: cell-based; settings: read-out: Activity
[11] = tested on: Vesicular stomatitis virus; experiment: Antiviral activity against Vesicular stomatitis virus infected in human HeLa cells assessed as protection against virus-induced cytopathogenicity after 2 days; assay type: functional, organism-based; settings: 48 h
[12] = tested on: Influenza A virus; experiment: Antiviral activity against influenza A virus H1N1 infected in MDCK cells assessed as protection against virus-induced cytopathogenicity at 100 ug/ml after 2 days; assay type: functional, organism-based
Outline: (§1)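 Infected MDCK cells were treated. […] N.A. means not active at the highest concentration tested or at a subtoxic concentration.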

[13] = tested on: Influenza A virus; experiment: Antiviral activity against Influenza A virus H3N2 infected in MDCK cells assessed as protection against virus-induced cytopathogenicity at 100 ug/ml after 2 days; assay type: functional, organism-based; outline: as §1
[14] = tested on: Influenza B virus; experiment: Antiviral activity against influenza B virus infected in MDCK cells assessed as protection against virus-induced cytopathogenicity at 100 ug/ml after 2 days; assay type: functional, organism-based; outline: as §1
[15] = tested on: Influenza A virus; experiment: Antiviral activity against influenza A virus H1N1 infected in MDCK cells assessed as cell viability at 100 ug/ml after 2 days by MTS assay; assay type: functional, organism-based
[16] = tested on: Influenza A virus; experiment: Antiviral activity against Influenza A virus H3N2 infected in MDCK cells assessed as cell viability at 100 ug/ml after 2 days by MTS assay; assay type: functional, organism-based
[17] = tested on: Influenza B virus; experiment: Antiviral activity against influenza B virus infected in MDCK cells assessed as cell viability at 100 ug/ml after 2 days by MTS assay; assay type: functional, organism-based
[18] = tested on: Human alphaherpesvirus 1; experiment: Antiviral activity against Herpes simplex virus-1 KOS infected in human HEL cells assessed as protection against virus-induced cytopathogenicity after 2 days; assay type: functional, organism-based; settings: Human alphaherpesvirus 1, KOS, 48 h
[19] = tested on: Sindbis virus; experiment: Antiviral activity against Sindbis virus infected in african green monkey Vero cells assessed as protection against virus-induced cytopathogenicity after 2 days; assay type: functional, organism-based; settings: 48 h
[20] = tested on: Punta Toro virus; experiment: Antiviral activity against Punta Toro virus infected in african green monkey Vero cells assessed as protection against virus-induced cytopathogenicity after 2 days; assay type: functional, organism-based; settings: 48 h
[21] = Cytotoxicity against cat CRFK cells by MTS assay; assay type: cell-based, Felis catus
Outline: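 In uninfected CRFK cells, the 50% cytotoxic concentration was derived from cell viability measured by the colorimetric formazan-based MTS assay.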

[22] = tested on: Feline infectious peritonitis virus; experiment: Antiviral activity against Feline coronavirus FIPV infected in cat CRFK cells assessed as protection against virus-induced cytopathogenicity after 2 days by MTS assay; assay type: functional, cell-based; settings: Alphacoronavirus 1, CRFK, 48 h
[23] = tested on: Coxsackievirus B4; experiment: Antiviral activity against Coxsackie virus B4 infected in human HeLa cells assessed as protection against virus-induced cytopathogenicity after 2 days; assay type: functional, organism-based; settings: Enterovirus B, 48 h
[24] = tested on: Respiratory syncytial virus; experiment: Antiviral activity against Respiratory syncytial virus infected in human HeLa cells assessed as protection against virus-induced cytopathogenicity after 2 days; assay type: functional, organism-based; settings: 48 h
[25] = tested on: MDCK; experiment: Cytotoxicity against MDCK cells by MTS assay; assay type: cell-based, Canis lupus familiaris; settings: dog, mdck
Outline: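 In Madin Darby canine kidney cells, the 50% cytotoxic concentration was derived from cell viability measured by the colorimetric formazan-based MTS assay.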

[26] = Cytotoxicity against MDCK cells assessed as minimum concentration required to cause microscopically detectable alteration after 2 days; assay type: cell-based, Canis lupus familiaris; settings: dog, read-out: Activity

Compound	MCC at 48 h [1] [µg/mL]	EC50 [2] [µg/mL]	EC50 [3] [µg/mL]	EC50 [4] [µg/mL]	MCC at 48 h [5] [µg/mL]	EC50 [6] [µg/mL]	EC50 [7] [µg/mL]	EC50 [8] [µg/mL]	EC50 [9] [µg/mL]	MCC at 48 h [10] [µg/mL]	EC50 [11] [µg/mL]	EC50 [12]	EC50 [13]	EC50 [14]	EC50 [15]	EC50 [16]	EC50 [17]	EC50 [18] [µg/mL]	EC50 [19] [µg/mL]	EC50 [22] [µg/mL]	also measured
O=c1[nH]c(=O)n([C@H]2C[C@H](O)[C@@H](CO)O2)cc1/C=C/Br [BRIVUDINE]	> 250	50 (≈ 150 µM)	> 250																		
C/C(=N\n1c(-c2ccccc2)nc2ccccc2c1=O)c1ccc(Cl)cc1	100			> 20	100	> 20	> 20	> 20	> 100	100	> 20	Not Active	Not Active	Not Active	Not Active	Not Active	Not Active				
C/C(=N\n1c(-c2ccccc2)nc2ccccc2c1=O)c1ccc(O)cc1	> 100	> 100	> 100	> 100	100	> 100	> 100	> 100	> 100	> 100	> 100	Not Active	Not Active	Not Active	Not Active	Not Active	Not Active	> 100	> 100	> 100	EC50 [20]: > 100 µg/mL; CC50 ([21]; crfk): > 100 µg/mL; EC50 [23]: > 100 µg/mL; EC50 [24]: > 100 µg/mL; CC50 [25]: > 100 µg/mL; MCC at 48 h [26]: > 100 µg/mL
Nc1ccn(C[C@@H](CO)OCP(=O)(O)O)c(=O)n1.O.O [CIDOFOVIR]	> 250		> 250																		
O=c1c2ccccc2nc(-c2ccccc2)n1/N=C/c1cccc([N+](=O)[O-])c1	≥ 20	> 20	> 20	> 20	20	> 4	> 4	> 4	> 4	20	> 4	Not Active	Not Active	Not Active	Not Active	Not Active	Not Active	> 20	> 4	> 4	EC50 [20]: > 4 µg/mL; CC50 ([21]; crfk): 13.8 µg/mL (≈ 37.3 µM); EC50 [23]: > 4 µg/mL; EC50 [24]: > 4 µg/mL; CC50 [25]: > 100 µg/mL; MCC at 48 h [26]: 20 µg/mL
Nc1ncnc2c1ncn2C[C@H](O)CO [(S)-DHPA]					> 250	> 250	> 250	> 250		> 250	> 250								> 250		EC50 [20]: > 250 µg/mL; EC50 [23]: > 250 µg/mL; EC50 [24]: > 250 µg/mL
O=c1c2ccccc2nc(-c2ccccc2)n1/N=C/c1ccc(O)cc1	100	> 20	> 20	> 20	100	> 20	> 20	> 20	> 20	100	> 20	Not Active	Not Active	Not Active	Not Active	Not Active	Not Active	> 20	> 20	> 20	EC50 [20]: > 20 µg/mL; CC50 ([21]; crfk): 59.5 µg/mL (≈ 174 µM); EC50 [23]: > 20 µg/mL; EC50 [24]: > 20 µg/mL; CC50 [25]: 10.2 µg/mL (≈ 29.9 µM); MCC at 48 h [26]: 20 µg/mL
N=C(N)NCCC[C@H](N)C(=O)O [ARGININE]									1.6 (≈ 9.18 µM)											2.6 (≈ 14.9 µM)	CC50 ([21]; CRFK cells, read-out: CC50): > 100 µg/mL
COc1ccc(/C=N/n2c(-c3ccccc3)nc3ccccc3c2=O)cc1O	100	> 20	> 20	> 20	100	> 20	> 20	> 20	> 20	20	> 4	Not Active	Not Active	Not Active	Not Active	Not Active	Not Active	> 20	> 20	> 20	EC50 [20]: > 20 µg/mL; CC50 ([21]; crfk): 42.7 µg/mL (≈ 115 µM); EC50 [23]: > 4 µg/mL; EC50 [24]: > 4 µg/mL; CC50 [25]: 47.4 µg/mL (≈ 128 µM); MCC at 48 h [26]: 20 µg/mL
C/C(=N\n1c(-c2ccccc2)nc2ccccc2c1=O)c1ccccc1	> 100	> 100	> 100	> 100	100	> 20	> 20	> 20	> 0.8	> 100	> 100	Not Active	Not Active	Not Active	Not Active	Not Active	Not Active	> 100	> 20	> 0.8	EC50 [20]: > 20 µg/mL; CC50 ([21]; crfk): 2.6 µg/mL (≈ 7.66 µM); EC50 [23]: > 100 µg/mL; EC50 [24]: > 100 µg/mL; CC50 [25]: > 100 µg/mL; MCC at 48 h [26]: 100 µg/mL
Nc1nc2c(ncn2COC(CO)CO)c(=O)[nH]1 [GANCICLOVIR]	> 100	0.07 (≈ 0.274 µM)	> 100	2 (≈ 7.84 µM)					0.8 (≈ 3.13 µM)									0.05 (≈ 0.196 µM)		> 100	CC50 ([21]; CRFK cells, read-out: CC50): > 100 µg/mL
CN(C)c1ccc(/C=N/n2c(-c3ccccc3)nc3ccccc3c2=O)cc1			> 20	> 20		> 20	> 20		> 100			Not Active	Not Active	Not Active	Not Active	Not Active	Not Active				EC50 [23]: > 20 µg/mL
CC(=O)N[C@H]1[C@H](OOP(=O)(O)OP(=O)(O)OC[C@H]2O[C@@H](n3ccc(=O)[nH]c3=O)[C@H](O)[C@@H]2O)O[C@H](CO)[C@@H](O)[C@@H]1O[C@](C)(OP(=O)(O)O)C(=O)O									53.1 (≈ 67.1 µM)											11.7 (≈ 14.8 µM)	CC50 ([21]; CRFK cells, read-out: CC50): > 100 µg/mL
O=c1c2ccccc2nc(-c2ccccc2)n1/N=C/c1ccc(Cl)cc1	100	> 20	> 20	> 20	20	> 4	> 4	> 4	> 20	20	> 4	Not Active	Not Active	Not Active	Not Active	Not Active	Not Active	> 20	> 4	> 20	EC50 [20]: > 4 µg/mL; CC50 ([21]; crfk): 42.2 µg/mL (≈ 117 µM); EC50 [23]: > 4 µg/mL; EC50 [24]: > 4 µg/mL; CC50 [25]: 76.4 µg/mL (≈ 212 µM); MCC at 48 h [26]: 20 µg/mL
NC(=O)c1ncn([C@@H]2O[C@H](CO)[C@@H](O)[C@H]2O)n1 [RIBAVIRIN]	> 250	> 250		> 250	> 250		> 250	> 250		> 250	22 (≈ 90.1 µM)							> 250	> 250		EC50 [24]: 22 µg/mL (≈ 90.1 µM); MCC at 48 h [26]: > 100 µg/mL
